Values after ≈ are worked out from the molar mass of the structure shown.
What was measured:
Assay type in all cases: functional
Bacillus subtilis = experiment: Antibacterial activity against Bacillus subtilis ATCC 33712 after 24 hrs by microtiter broth dilution method; conditions: ATCC 33712, 24 h
In short: (§1)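 Compounds dissolved in DMSO and serially diluted by microtiter broth dilution following NCCLS guidance. Plates incubated at 37 °C for 24 h. MIC80 (ug/mL) taken as the lowest concentration inhibiting visible growth. Ceftazidime, cefotaxime, cefradine and sodium penicillin served as reference drugs.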

Staphylococcus aureus [1] = experiment: Antibacterial activity against methicillin-resistant Staphylococcus aureus ATCC 700699 after 24 hrs by microtiter broth dilution method; conditions: ATCC 700699, 24 h
In short: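 Compounds dissolved in DMSO and serially diluted in microtiter broth following NCCLS guidance. Plates were incubated at 37 °C for 24 h. MIC80 was read as the lowest concentration inhibiting visible growth of the organism, in µg/mL.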

Escherichia coli = experiment: Antibacterial activity against Escherichia coli ATCC 11303 after 24 hrs by microtiter broth dilution method; conditions: ATCC 11303, 24 h; in short: as §1
Staphylococcus aureus [2] = experiment: Antibacterial activity against Staphylococcus aureus ATCC 29213 after 24 hrs by microtiter broth dilution method; conditions: ATCC 29213, 24 h; in short: as §1
Pseudomonas aeruginosa = experiment: Antibacterial activity against Pseudomonas aeruginosa ATCC 49189 after 24 hrs by microtiter broth dilution method; conditions: ATCC 49189, 24 h; in short: as §1

SMILES | MIC80 (Bacillus subtilis) [µg/mL] | MIC80 (Staphylococcus aureus [1]) [µg/mL] | MIC80 (Escherichia coli) [µg/mL] | MIC80 (Staphylococcus aureus [2]) [µg/mL] | MIC80 (Pseudomonas aeruginosa) [µg/mL]
Cc1ccc(-c2cc3ccc(OCc4ccccc4)cc3o2)o1 | > 200 | 12.5 (≈ 41.1 µM) | > 200 | > 200 | > 200
CC(=O)c1c(-c2ccc(C)o2)oc2cc(O)ccc12 | 12.5 (≈ 48.8 µM) | 6.25 (≈ 24.4 µM) | 12.5 (≈ 48.8 µM) | 6.25 (≈ 24.4 µM) | 12.5 (≈ 48.8 µM)
COc1ccc(-c2oc3cc(OCCc4nc(-c5ccccc5)oc4C)ccc3c2C(=O)/C=C/c2cc(OC)c(OC)c(OC)c2)cc1 | > 200 | > 200 | > 200 | > 200 | > 200
CC(=O)c1c(-c2ccc(C)o2)oc2cc(OCCc3nc(-c4ccccc4)oc3C)ccc12 | > 200 | > 200 | > 200 | > 200 | > 200
CC1=C(C(=O)O)N2C(=O)[C@@H](NC(=O)[C@H](N)C3=CCC=CC3)[C@H]2SC1 [CEPHRADINE] | 50 (≈ 143 µM) | > 200 | 25 (≈ 71.5 µM) | > 200 | > 200
Oc1ccc2cc(-c3ccccc3)oc2c1 | 3.12 (≈ 14.8 µM) | 1.56 (≈ 7.42 µM) | 6.25 (≈ 29.7 µM) | 6.25 (≈ 29.7 µM) | 0.78 (≈ 3.71 µM)
COc1cc(C(=O)c2c(-c3ccc(C)o3)oc3cc(OCCc4nc(-c5ccccc5)oc4C)ccc23)cc(OC)c1OC | > 200 | > 200 | > 200 | 12.5 (≈ 21.1 µM) | > 200
CC1(C)S[C@@H]2[C@H](NC(=O)Cc3ccccc3)C(=O)N2[C@H]1C(=O)[O-].[Na+] [PENICILLIN G SODIUM] | < 0.39 | 3.12 | 0.78 | 3.12 | –
CO/N=C(\C(=O)N[C@@H]1C(=O)N2C(C(=O)O)=C(COC(C)=O)CS[C@H]12)c1csc(N)n1 [CEFOTAXIME] | 0.78 (≈ 1.71 µM) | 3.12 (≈ 6.85 µM) | > 200 | 3.12 (≈ 6.85 µM) | –
c1ccc(COc2ccc3cc(-c4ccccc4)oc3c2)cc1 | 100 (≈ 333 µM) | > 200 | > 200 | 100 (≈ 333 µM) | 100 (≈ 333 µM)
COc1cc(/N=C/c2c(-c3ccccc3)oc3cc(OCCc4nc(-c5ccccc5)oc4C)ccc23)cc(OC)c1OC | > 200 | > 200 | > 200 | 3.12 (≈ 5.3 µM) | > 200
COc1ccc(-c2cc3ccc(O)cc3o2)cc1 | 1.56 (≈ 6.49 µM) | 0.78 (≈ 3.25 µM) | 3.12 (≈ 13 µM) | 1.56 (≈ 6.49 µM) | 1.56 (≈ 6.49 µM)
CC(C)(O/N=C(\C(=O)N[C@@H]1C(=O)N2C(C(=O)[O-])=C(C[n+]3ccccc3)CS[C@H]12)c1csc(N)n1)C(=O)O [CEFTAZIDIME] | 6.25 (≈ 11.4 µM) | 12.5 (≈ 22.9 µM) | > 200 | 0.78 (≈ 1.43 µM) | 12.5 (≈ 22.9 µM)
Cc1oc(-c2ccccc2)nc1CCOc1ccc2cc(-c3ccccc3)oc2c1 | > 200 | > 200 | > 200 | > 200 | > 200
COc1ccc(-c2cc3ccc(OCc4ccccc4)cc3o2)cc1 | > 200 | > 200 | > 200 | > 200 | > 200
Cc1ccc(-c2oc3cc(OCCc4nc(-c5ccccc5)oc4C)ccc3c2C(=O)c2ccco2)o1 | > 200 | > 200 | > 200 | > 200 | > 200
Cc1ccc(-c2oc3cc(OCCc4nc(-c5ccccc5)oc4C)ccc3c2C(=O)c2ccc(C(F)(F)F)cc2)o1 | > 200 | > 200 | > 200 | > 200 | > 200
Cc1ccc(-c2cc3ccc(O)cc3o2)o1 | 1.56 (≈ 7.28 µM) | 3.12 (≈ 14.6 µM) | 3.12 (≈ 14.6 µM) | 1.56 (≈ 7.28 µM) | 0.78 (≈ 3.64 µM)
COc1ccc(-c2oc3cc(OCCc4nc(-c5ccccc5)oc4C)ccc3c2C(C)=O)cc1 | > 200 | > 200 | > 200 | > 200 | > 200
COc1ccc(-c2cc3ccc(OCCc4nc(-c5ccccc5)oc4C)cc3o2)cc1 | 50 (≈ 118 µM) | > 200 | > 200 | > 200 | > 200
COc1cc(NCc2c(-c3ccccc3)oc3cc(OCCc4nc(-c5ccccc5)oc4C)ccc23)cc(OC)c1OC | > 200 | > 200 | > 200 | > 200 | > 200

— ChEMBL document CHEMBL2040849, “Synthesis and antimicrobial evaluation of 3-methanone-6-substituted-benzofuran derivatives” (2012)
